Compounds with a hit are over-represented: about 5.1% of the library has one in this group of screens.
STAT1 act: STAT1 signaling activation; NIH 3T3 STAT1-luciferase reporter, IFN-gamma, luminescence; 100% = IFN-gamma alone, no compound; activation (% of control), % at 5.5 µM; hit rate 2.6% among 200,000;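 active means activation above the screen-wide mean activation plus 3 SD, cut at about 130% in these data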
STAT3 activator: STAT3 signaling activation; activation (% of control), % at 5.6 µM; AID 871; hit rate 0.91% among 190,000; U3A cells, IL-6 STAT3-luciferase reporter, luminescence; 100% = signal with IL-6 EC80 alone;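 active means activation above the screen-wide mean of compound activation plus 3 SD, cut at about 130% in these data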
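Test system: human U3A cells carrying STAT3-luciferase construct; control set: IL-6-only wells as 100% reference; timing: compound pre-incubation 1 h before IL-6, then 6 h stimulation at 37 °C; also added: IL-6 stimulus at 33 ng/mL final; evaluation: % activation versus median of IL-6-stimulated wells; detection: reporter luminescence signal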
APP 5'UTR act: activates APP 5'UTR luciferase reporter. SH-SY5Y APP 5'UTR luciferase reporter, luminescence; zero percent = DMSO vehicle wells. activation, % at 2 µM. hit rate 1% among 190,000. AID 1276;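 active means activation above a set limit, based on mean plus 3 SD of controls, cut at about 140% in these data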
STAT3 inh-1: reduces IL-6 driven STAT3 reporter signal; U3A cells, IL-6 STAT3-luciferase reporter, luminescence; host cell line lacks STAT1; inhibition, % at 5.5 µM; hit rate 0.89% among 190,000; AID 862;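 active means inhibition above the mean inhibition across all screened compounds plus 3 SD, cut at about 44% in these data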
STAT1 inh: reduces IFN-gamma driven STAT1 reporter signal | inhibition, % at 5.5 µM | hit rate 0.35% among 200,000 | NIH 3T3 STAT1-luciferase reporter, luminescence;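 active means inhibition above a set limit, the mean inhibition across all tested compounds plus 3 SD, cut at about 34% in these data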
NF-kB neuron act: raises NF-kB expression in human neuronal cells; AID 1239; fold change at 12.5 µM; NF-kB reporter expression; stronger effect = higher value; hit rate 1.6% among 190,000; in the data active means fold change above about 3.3
STAT3 inh-2: STAT3 inhibition, confirmation assay. shares compounds with STAT3 inh-1. U3A cells, IL-6 STAT3 luciferase reporter, luminescence; cell line lacks STAT1. inhibition, % at 5.7 µM. hit rate 45% among 1,200. AID 1265;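 active means inhibition above the hit cutoff computed for the primary STAT3 screen, cut at about 44% in these data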
NFkB inh 2: NF-kappaB inhibition in STAT3 inhibitor counter-screen | shares compounds with STAT3 inh-1 | hit rate 36% among 1,200 | inhibition, % at 5.7 µM | HEK293T NF-kB luciferase reporter, TNF-alpha induced;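 active means inhibition above the mean of solvent-only control wells plus 3 SD, cutoff set per campaign, cut at about 13% in these data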
STAT1 inh 2: inhibits STAT1, counter-screen to STAT3 inhibitors; hit rate 27% among 1,200; shares compounds with STAT3 inh-1; inhibition, % at 5.7 µM; NIH 3T3 STAT1-luciferase reporter, IFN-gamma induced, luminescence;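 active means inhibition above the mean plus 3 SD of solvent-only control wells, limit set per screening run, cut at about 16% in these data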
Each line names hits and unclear results; the compound was inactive in the other large screens (follow-up assays come after a bar, where shown).

Cc1cc(C(=O)OCC(=O)Nc2cccc(S(=O)(=O)N(C)C)c2)c2ccccc2n1	STAT3 inh-1 47.4 | STAT3 inh-2 inactive | NFkB inh 2 inactive | STAT1 inh 2 inactive
Cc1nc2sccn2c1-c1csc(NCc2ccccc2)n1	STAT3 inh-1 66.1 | STAT3 inh-2 51.3 | NFkB inh 2 inactive | STAT1 inh 2 inactive
O=C(Nc1ccc(-c2nc3ccccc3o2)cc1)c1ccc(N2C(=O)C3C4C=CC(C4)C3C2=O)cc1 (stereo not drawn)	STAT3 inh-1 74.4 (no result: APP 5'UTR act) | STAT3 inh-2 67.9 | NFkB inh 2 17.4 | STAT1 inh 2 inactive
O=C(CSc1nnnn1-c1ccccc1)Nc1nsc(-c2ccc(Cl)cc2)n1	none
COc1ccc(CCNc2cc(N3CCN(C(=O)c4ccccc4F)CC3)ccc2[N+](=O)[O-])cc1OC	STAT3 inh-1 69.1 | STAT3 inh-2 84.3 | NFkB inh 2 36.8 | STAT1 inh 2 18.7
Cc1ccc(S(=O)(=O)Nc2ccccc2C(=O)Nc2nc(-c3ccc(F)cc3)cs2)cc1	STAT3 inh-1 45 | STAT3 inh-2 inactive | NFkB inh 2 18 | STAT1 inh 2 26
O=C(O)C1C2C=CC(C2)C1C(=O)NC(c1ccccc1)c1ccccc1 (stereo not drawn)	none
O=C(COC(=O)c1cccs1)c1ccc2c(c1)OCCO2	STAT3 inh-1 54.1 | STAT3 inh-2 inactive | NFkB inh 2 inactive | STAT1 inh 2 inactive
COc1ccc(C(=O)Nc2ccc(S(=O)(=O)N3CCc4ccccc43)cc2)cc1	STAT3 inh-1 51.3 | STAT3 inh-2 inactive | NFkB inh 2 13.2 | STAT1 inh 2 inactive
O=C(CSc1nc(-c2ccc(F)cc2)cs1)N1CCc2ccccc21	none
O=C(NCc1cccc(Cl)c1)c1cc(COc2ccc3ncccc3c2)on1	STAT3 inh-1 44.9 | STAT3 inh-2 61.9 | NFkB inh 2 15.0 | STAT1 inh 2 21.2
CN(C(=O)c1ccccc1)c1nc2ccccc2s1	STAT1 act 138.8, APP 5'UTR act 215.2, STAT3 inh-1 56.4, NF-kB neuron act 4.07 | STAT3 inh-2 inactive | NFkB inh 2 inactive | STAT1 inh 2 inactive
COC(=O)c1ccc(NC(=O)c2ccc(CN3CCOCC3)cc2)cc1	STAT3 inh-1 54.1 | STAT3 inh-2 inactive | NFkB inh 2 inactive | STAT1 inh 2 inactive
Cn1ncc2c1ncn1nc(COc3ccc4ccccc4c3)nc21	none
O=C(COC(=O)c1n[nH]c2ccccc12)Nc1ccc(S(=O)(=O)N2CCCC2)cc1	STAT3 inh-1 70.8 | STAT3 inh-2 51.0 | NFkB inh 2 inactive | STAT1 inh 2 inactive
CCN(CC)C(=O)CN(C)S(=O)(=O)c1cccc2nsnc12	none
O=C(Nc1ccc(-c2nc3ccccc3[nH]2)cc1)c1ccc(N2C(=O)CCC2=O)cc1	none
CC(C)c1ccc2oc(-c3ccc(N)cc3)nc2c1	STAT3 inh-1 77.7, NF-kB neuron act 3.35 | STAT3 inh-2 inactive | NFkB inh 2 inactive | STAT1 inh 2 inactive
Cc1sc2ncnc(NCCc3ccc(S(N)(=O)=O)cc3)c2c1C	STAT3 inh-1 73.5 | STAT3 inh-2 79.7 | NFkB inh 2 28.9 | STAT1 inh 2 29.7
CC(C)c1nc(C#N)c(NCCCn2ccnc2)o1	none
FC(F)c1nnc2c(Cl)cc(C(F)(F)F)cn12	none
CCN(CC)C(=O)c1cn(-c2ccccc2)nc1-c1ccc2c(c1)OCCO2	none
CCOC(=O)c1cnc(SCC(=O)c2ccc(C)cc2)nc1N	none
Cc1nc(NC(C)c2ccccc2)c2oc3ccccc3c2n1 (stereo not drawn)	STAT3 inh-1 46.5 | STAT3 inh-2 inactive | NFkB inh 2 inactive | STAT1 inh 2 inactive
O=C(Oc1ccc(-c2cn3c(n2)SCC3)cc1)c1ccccc1	none
CC(CCCC(C)(C)O)NC(=O)c1cc(COc2ccc3ncccc3c2)on1 (stereo not drawn)	STAT3 inh-1 62.6 | STAT3 inh-2 62.7 | NFkB inh 2 21.2 | STAT1 inh 2 23.6
COC(=O)c1ccc(-c2nc3ccc(C)cc3o2)cc1	STAT3 inh-1 67.7, NF-kB neuron act 7 | STAT3 inh-2 inactive | NFkB inh 2 inactive | STAT1 inh 2 inactive
Cc1cc(NCc2ccccn2)nc2ccccc12	none
O=C(Nc1ccc2nc(-c3cccs3)c(-c3cccs3)nc2c1)NC1CC1	none
Cc1nn(Cc2cccc(C(=O)Nc3ccn(Cc4c(F)c(F)cc(F)c4F)n3)c2)c(C)c1[N+](=O)[O-]	none
COc1cccc2cc(C(C)=O)oc12	none
Fc1ccc(Sc2ccccc2CNC2=NCCN2)cc1	STAT3 inh-1 46 | STAT3 inh-2 inactive | NFkB inh 2 inactive | STAT1 inh 2 inactive
Nc1ccc(-c2cnc(-c3ccc(N)cc3)nc2)cc1	STAT1 act 137.4, STAT3 inh-1 48.9, NF-kB neuron act 4.77 | STAT3 inh-2 inactive | NFkB inh 2 inactive | STAT1 inh 2 inactive
CC1Cc2cc(-c3csc(NC(=O)Cc4cccs4)n3)ccc2N1S(C)(=O)=O (stereo not drawn)	STAT3 inh-1 78.9 | STAT3 inh-2 78.9 | NFkB inh 2 28.9 | STAT1 inh 2 inactive
COc1ccc2cc3cc(C(=O)Nc4cc(OC)c(OC)c(OC)c4)oc3nc2c1	STAT3 inh-1 46 | STAT3 inh-2 inactive | NFkB inh 2 inactive | STAT1 inh 2 inactive
CN(C)CCNc1oc(COc2ccc(Cl)cc2Cl)nc1C#N	none
C=CCn1c(C)cc(C(=O)COC(=O)CNC(=O)c2ccccc2)c1C	STAT3 inh-1 46.4 | STAT3 inh-2 inactive | NFkB inh 2 inactive | STAT1 inh 2 inactive
COc1ccc(C(=O)NCCSCc2ccccc2C)cc1	none
CCOC(=O)C1(CC2CCCCO2)CCN(Cc2cccnc2)CC1 (stereo not drawn)	none
Cc1ccc(-c2cc(C(=O)N3CCCC3)no2)cc1	APP 5'UTR act 208, STAT3 inh-1 76, NF-kB neuron act 3.8 | STAT3 inh-2 48 | NFkB inh 2 16 | STAT1 inh 2 inactive
O=C(NCc1ccc(F)cc1)C1CCC(=O)N1C1CCCCC1 (stereo not drawn)	STAT3 inh-1 44.8 | STAT3 inh-2 inactive | NFkB inh 2 inactive | STAT1 inh 2 inactive
O=c1oc2ccccc2cc1-c1nc2c(s1)CCCC2	APP 5'UTR act 188, STAT3 inh-1 74 | STAT3 inh-2 48 | NFkB inh 2 31 | STAT1 inh 2 inactive

Screening data from PubChem.
